Assay results: ChEMBL document CHEMBL3425426, “Discovery of DS-1558: A Potent and Orally Bioavailable GPR40 Agonist” (ACS Med Chem Lett, 2015)
Active and inactive are the calls of the source.

Legend:
[1] = target: Free fatty acid receptor 1 (Homo sapiens, UniProt O14842); assay: Agonist activity at human GPR40 expressed in CHO cells assessed as calcium flux by FLIPR assay; assay type: functional, cell-based
[2] = target: T1, Peroxisome proliferator-activated receptor gamma (Homo sapiens) (UniProt P37231); assay: Agonist activity at PPARgamma (unknown origin) relative to rosiglitazone
T1 sequence (whole entry): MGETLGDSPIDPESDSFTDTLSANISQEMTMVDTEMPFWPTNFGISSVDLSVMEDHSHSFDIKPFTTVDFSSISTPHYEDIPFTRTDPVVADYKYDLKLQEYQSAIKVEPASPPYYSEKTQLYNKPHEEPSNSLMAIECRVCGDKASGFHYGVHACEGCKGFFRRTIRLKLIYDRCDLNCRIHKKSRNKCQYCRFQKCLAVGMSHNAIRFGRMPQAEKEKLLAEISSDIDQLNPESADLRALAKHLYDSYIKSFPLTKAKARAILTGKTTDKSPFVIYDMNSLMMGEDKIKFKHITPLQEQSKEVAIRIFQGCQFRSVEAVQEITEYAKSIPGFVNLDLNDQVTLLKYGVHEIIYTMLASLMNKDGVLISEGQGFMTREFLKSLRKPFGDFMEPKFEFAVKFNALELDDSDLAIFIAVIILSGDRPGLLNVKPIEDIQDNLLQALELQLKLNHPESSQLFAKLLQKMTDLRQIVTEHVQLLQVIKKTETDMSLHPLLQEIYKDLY

[3] = target: T2, Peroxisome proliferator-activated receptor gamma (Homo sapiens, UniProt P37231); assay: Agonist activity at PPARgamma (unknown origin)
T2 sequence (P37231 whole entry): T1 sequence (whole entry)

[4] = tested on: Rattus norvegicus; assay: Increase in plasma insulin level in ZDF rat at 10 mg/kg, po dosed 30 mins before glucose challenge by OGTT method; assay type: functional, organism-based; design: dose 10 mg/kg
How it was run: (§1)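 Male Zucker diabetic fatty rats, 9 weeks old, n = 6 per group. Oral dose given 30 min before an oral glucose challenge of 2 g/kg. Plasma glucose and plasma insulin were followed over time after the challenge. Values are reported as mean ± standard error.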

[5] = tested on: Rattus norvegicus; assay: Reduction in glucose excursion in ZDF rat at 10 mg/kg, po dosed 30 mins before glucose challenge by OGTT method; assay type: functional, organism-based; design: dose 10 mg/kg; how it was run: as §1
[6] = species: Mus musculus; assay: Induction of glucose-stimulated insulin secretion in GPR40 knock out mouse pancreatic islets; assay type: functional
[7] = species: Homo sapiens; assay: Selectivity for human GPR40 over nAchR (unknown origin)
[8] = species: Homo sapiens; assay: Selectivity for human GPR40 over central imidazoline I2 receptor (unknown origin)
[9] = species: Homo sapiens; assay: Selectivity for human GPR40 over histamine H3 receptor (unknown origin)
[10] = species: Homo sapiens; assay: Selectivity for human GPR40 over histamine H1 receptor (unknown origin)
[11] = species: Homo sapiens; assay: Selectivity for human GPR40 over KATP channel (unknown origin)
[12] = species: Homo sapiens; assay: Selectivity for human GPR40 over bradykinin B1 receptor (unknown origin)
[13] = species: Homo sapiens; assay: Selectivity for human GPR40 over 5HT3 receptor (unknown origin)
[14] = species: Homo sapiens; assay: Selectivity for human GPR40 over muscarinic M2 receptor (unknown origin)
[15] = species: Homo sapiens; assay: Selectivity for human GPR40 over calcium channel L-type dihydropyridine binding site (unknown origin)
[16] = species: Homo sapiens; assay: Selectivity for human GPR40 over mu opioid receptor (unknown origin)
[17] = species: Homo sapiens; assay: Selectivity for human GPR40 over central GABAB1A receptor (unknown origin)
[18] = species: Homo sapiens; assay: Selectivity for human GPR40 over P2X receptor (unknown origin)
[19] = species: Homo sapiens; assay: Selectivity for human GPR40 over NMDA receptor glycine binding site (unknown origin)
[20] = species: Homo sapiens; assay: Selectivity for human GPR40 over GABA transporter (unknown origin)
[21] = species: Homo sapiens; assay: Selectivity for human GPR40 over IL1 receptor (unknown origin)
[22] = species: Homo sapiens; assay: Selectivity for human GPR40 over adrenergic alpha1A receptor (unknown origin)
[23] = species: Homo sapiens; assay: Selectivity for human GPR40 over PAF receptor (unknown origin)
[24] = species: Homo sapiens; assay: Selectivity for human GPR40 over muscarinic M1 receptor (unknown origin)
[25] = species: Homo sapiens; assay: Selectivity for human GPR40 over endothelin ETA receptor (unknown origin)
[26] = species: Homo sapiens; assay: Selectivity for human GPR40 over adrenergic alpha2A receptor (unknown origin)
[27] = species: Homo sapiens; assay: Selectivity for human GPR40 over NET (unknown origin)
[28] = species: Homo sapiens; assay: Selectivity for human GPR40 over CysLT1 receptor (unknown origin)
[29] = species: Homo sapiens; assay: Selectivity for human GPR40 over adrenergic beta2 receptor (unknown origin)
[30] = species: Homo sapiens; assay: Selectivity for human GPR40 over bradykinin B2 receptor (unknown origin)
[31] = species: Homo sapiens; assay: Selectivity for human GPR40 over GCR (unknown origin)
[32] = species: Homo sapiens; assay: Selectivity for human GPR40 over human ERG channel
[33] = species: Homo sapiens; assay: Selectivity for human GPR40 over central GABAA receptor muscimol binding site (unknown origin)
[34] = species: Homo sapiens; assay: Selectivity for human GPR40 over NK1 receptor (unknown origin)
[35] = species: Homo sapiens; assay: Selectivity for human GPR40 over dopamine D1 receptor (unknown origin)
[36] = species: Homo sapiens; assay: Selectivity for human GPR40 over nAchR alpha1 bungarotoxin binding site (unknown origin)
[37] = species: Homo sapiens; assay: Selectivity for human GPR40 over EP4 receptor (unknown origin)
[38] = tested on: Rattus norvegicus; assay: Reduction in glucose excursion in ZDF rat at 0.1 mg/kg, po dosed 30 mins before glucose challenge by OGTT method; assay type: functional, organism-based; design: dose 0.1 mg/kg; how it was run: as §1
[39] = species: Homo sapiens; assay: Selectivity for human GPR40 over rolipram binding receptor (unknown origin)
[40] = species: Homo sapiens; assay: Selectivity for human GPR40 over adrenergic beta1 receptor (unknown origin)
[41] = species: Homo sapiens; assay: Selectivity for human GPR40 over ERalpha (unknown origin)
[42] = species: Homo sapiens; assay: Selectivity for human GPR40 over dopamine D3 receptor (unknown origin)
[43] = species: Homo sapiens; assay: Selectivity for human GPR40 over adenosine A3 receptor (unknown origin)
[44] = species: Homo sapiens; assay: Selectivity for human GPR40 over kainate receptor (unknown origin)
[45] = species: Homo sapiens; assay: Selectivity for human GPR40 over adenosine A2A receptor (unknown origin)
[46] = species: Homo sapiens; assay: Selectivity for human GPR40 over adrenergic alpha1D receptor (unknown origin)
[47] = species: Homo sapiens; assay: Selectivity for human GPR40 over muscarinic M3 receptor (unknown origin)
[48] = species: Homo sapiens; assay: Selectivity for human GPR40 over dopamine D2S receptor (unknown origin)
[49] = species: Homo sapiens; assay: Selectivity for human GPR40 over delta opioid receptor (unknown origin)
[50] = species: Homo sapiens; assay: Selectivity for human GPR40 over neuropeptide YY2 receptor (unknown origin)
[51] = species: Homo sapiens; assay: Selectivity for human GPR40 over EGF receptor (unknown origin)
[52] = species: Homo sapiens; assay: Selectivity for human GPR40 over endothelin ETB receptor (unknown origin)
[53] = tested on: Rattus norvegicus; assay: Reduction in glucose excursion in ZDF rat at 0.03 mg/kg, po dosed 30 mins before glucose challenge by OGTT method; assay type: functional, organism-based; design: dose 0.03 mg/kg; how it was run: as §1
[54] = species: Homo sapiens; assay: Selectivity for human GPR40 over kappa opioid receptor (unknown origin)
[55] = species: Homo sapiens; assay: Selectivity for human GPR40 over androgen receptor (unknown origin)
[56] = species: Homo sapiens; assay: Selectivity for human GPR40 over P2Y receptor (unknown origin)
[57] = species: Mus musculus; assay: Induction of glucose-stimulated insulin secretion in wild type mouse pancreatic islets; assay type: functional
[58] = species: Homo sapiens; assay: Selectivity for human GPR40 over sigma-1 receptor (unknown origin)
[59] = species: Homo sapiens; assay: Selectivity for human GPR40 over thyroid receptor receptor (unknown origin)
[60] = species: Homo sapiens; assay: Selectivity for human GPR40 over sodium channel site 2 (unknown origin)
[61] = species: Homo sapiens; assay: Selectivity for human GPR40 over NMDA receptor phencyclidine binding site (unknown origin)
[62] = tested on: Rattus norvegicus; assay: Increase in plasma insulin level in ZDF rat at 0.1 mg/kg, po dosed 30 mins before glucose challenge by OGTT method; assay type: functional, organism-based; design: dose 0.1 mg/kg; how it was run: as §1
[63] = species: Homo sapiens; assay: Selectivity for human GPR40 over neuropeptide YY1 receptor (unknown origin)
[64] = species: Homo sapiens; assay: Selectivity for human GPR40 over adrenergic alpha1B receptor (unknown origin)
[65] = species: Homo sapiens; assay: Selectivity for human GPR40 over MT1 receptor (unknown origin)
[66] = species: Homo sapiens; assay: Selectivity for human GPR40 over SERT (unknown origin)
[67] = species: Homo sapiens; assay: Selectivity for human GPR40 over phorbol ester receptor (unknown origin)
[68] = species: Homo sapiens; assay: Selectivity for human GPR40 over GPR103 (unknown origin)
[69] = species: Homo sapiens; assay: Selectivity for human GPR40 over dopamine D4.2 receptor (unknown origin)
[70] = species: Homo sapiens; assay: Selectivity for human GPR40 over sigma-2 receptor (unknown origin)
[71] = species: Homo sapiens; assay: Selectivity for human GPR40 over calcium channel L-type benzothiazepine binding site (unknown origin)
[72] = target: T1, Peroxisome proliferator-activated receptor gamma (Homo sapiens); assay: Agonist activity at PPARgamma (unknown origin) up to 100 uM
[73] = species: Homo sapiens; assay: Selectivity for human GPR40 over histamine H2 receptor (unknown origin)
[74] = species: Homo sapiens; assay: Selectivity for human GPR40 over DAT (unknown origin)
[75] = species: Homo sapiens; assay: Selectivity for human GPR40 over central GABAA receptor flunitrazepam binding site (unknown origin)
[76] = species: Homo sapiens; assay: Selectivity for human GPR40 over adenosine A1 receptor (unknown origin)
[77] = species: Homo sapiens; assay: Selectivity for human GPR40 over 5HT1A receptor (unknown origin)

Chain of Free fatty acid receptor 1 (O14842 whole entry): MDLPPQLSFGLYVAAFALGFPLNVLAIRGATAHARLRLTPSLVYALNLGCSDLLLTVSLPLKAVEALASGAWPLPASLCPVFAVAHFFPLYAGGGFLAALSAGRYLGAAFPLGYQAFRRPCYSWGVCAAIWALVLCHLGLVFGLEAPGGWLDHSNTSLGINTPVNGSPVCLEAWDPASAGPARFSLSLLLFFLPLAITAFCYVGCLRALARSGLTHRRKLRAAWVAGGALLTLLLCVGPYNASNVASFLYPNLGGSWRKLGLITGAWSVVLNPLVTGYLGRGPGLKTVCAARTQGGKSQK

CCO[C@@H](CC(=O)O)c1ccc(O[C@@H]2CCc3ccccc32)cc1
31 nM: EC50 [1]

CCO[C@@H](CC(=O)O)c1ccc(OCc2ccc(C(F)(F)F)cc2)cc1
10400 nM: EC50 [3]
11.3%: Emax [2]
5.3 nM: EC50 [1]

CCO[C@H](CC(=O)O)c1ccc(O[C@H]2CCc3c2cccc3C(F)(F)F)cc1
2600 nM: EC50 [1]

CCO[C@@H](CC(=O)O)c1ccc(OC2Cc3ccccc3C2)cc1
83 nM: EC50 [1]

CCOC(CC(=O)O)c1ccc(OCc2ccc(Cl)c(Cl)c2)cc1 (racemic)
6.2 nM: EC50 [1]

CCOc1cccc2c1CC[C@H]2Oc1ccc([C@H](CC(=O)O)OCC)cc1
63 nM: EC50 [1]

N[C@@H](CC(=O)N1CCn2c(nnc2C(F)(F)F)C1)Cc1cc(F)c(F)cc1F
active: Activity [4] | Activity [5]

CCO[C@@H](CC(=O)O)c1ccc(O[C@@H]2CCc3c2cccc3C(F)(F)F)cc1
3.7 nM: EC50 [1]
> 100: Selectivity ratio [7] | Selectivity ratio [8] | Selectivity ratio [9] | Selectivity ratio [10] | Selectivity ratio [11] | Selectivity ratio [12] | Selectivity ratio [13] | Selectivity ratio [14] | Selectivity ratio [15] | Selectivity ratio [16] | Selectivity ratio [17] | Selectivity ratio [18] | Selectivity ratio [19] | Selectivity ratio [20] | Selectivity ratio [21] | Selectivity ratio [22] | Selectivity ratio [23] | Selectivity ratio [24] | Selectivity ratio [25] | Selectivity ratio [26] | Selectivity ratio [27] | Selectivity ratio [28] | Selectivity ratio [29] | Selectivity ratio [30] | Selectivity ratio [31] | Selectivity ratio [32] | Selectivity ratio [33] | Selectivity ratio [34] | Selectivity ratio [35] | Selectivity ratio [36] | Selectivity ratio [37] | Selectivity ratio [39] | Selectivity ratio [40] | Selectivity ratio [41] | Selectivity ratio [42] | Selectivity ratio [43] | Selectivity ratio [44] | Selectivity ratio [45] | Selectivity ratio [46] | Selectivity ratio [47] | Selectivity ratio [48] | Selectivity ratio [49] | Selectivity ratio [50] | Selectivity ratio [51] | Selectivity ratio [52] | Selectivity ratio [54] | Selectivity ratio [55] | Selectivity ratio [56] | Selectivity ratio [58] | Selectivity ratio [59] | Selectivity ratio [60] | Selectivity ratio [61] | Selectivity ratio [63] | Selectivity ratio [64] | Selectivity ratio [65] | Selectivity ratio [66] | Selectivity ratio [67] | Selectivity ratio [68] | Selectivity ratio [69] | Selectivity ratio [70] | Selectivity ratio [71] | Selectivity ratio [73] | Selectivity ratio [74] | Selectivity ratio [75] | Selectivity ratio [76] | Selectivity ratio [77]
inactive: Activity [6] | Activity [72]
active: Activity [38] | Activity [53] | Activity [57] | Activity [62]

CCO[C@H](CC(=O)O)c1ccc(OCc2ccc(Cl)c(Cl)c2)cc1
360 nM: EC50 [1]
